Like-named read-outs stand apart in the source and are kept apart here. Marks after values point to notes of the source that are not given here.
Columns and labels:
Qa-1^b [1] = assay type: binding, mouse; settings: for Binding of poly-Gly peptides to Qa-1^b (in words): Table 2 in words, 20 μM; for Blocking of / binding to Qa-1^b at 20 μM (in words): 20 μM competitor
sM3 = experiment: SPR direct binding of sM3 to immobilized QdmC5; settings: Fig. 1 B; 0.5 μM sM3, 20 μl at 1 μl/min
sCD1 = experiment: SPR direct binding of sCD1 to immobilized QdmC5; settings: data not shown
Qa-1^b [2] = settings: previous finding; ref [6]; cited from earlier work
[3] = Solubility of peptides in running buffer / aqueous solvents; assay type: physicochemical
In short: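 Solubility was judged for peptides used as competitors in SPR on a Biacore 2000 at 25°C. The running buffer was Hepes-buffered saline, or 2% DMSO in HBS for the hydrophobic leader peptides. Competitors were at 20 μM (poly-Gly series titrated up to 20 μM), co-injected with 0.5 μM soluble Qa-1b at 1 μl/min for 20 min over immobilized QdmC5.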

[4] = biological target: QdmC5 peptide (…) (mouse); experiment: SPR
[5] = biological target: QdmC5 peptide (…) (mouse); experiment: SPR; remark: listed apart in the source
[6] = biological target: QdmC5 peptide (…) (mouse); experiment: SPR; remark: listed apart in the source
[7] = biological target: QdmC5 peptide (…) (mouse); experiment: SPR; remark: listed apart in the source
[8] = biological target: soluble Qa-1^b/β2-microglobulin dimer (mouse (C57BL/6) | murine) (UniProt P06339); experiment: SPR
Sequence of UniProt P06339 (P06339 21-357, chain 1 of 2): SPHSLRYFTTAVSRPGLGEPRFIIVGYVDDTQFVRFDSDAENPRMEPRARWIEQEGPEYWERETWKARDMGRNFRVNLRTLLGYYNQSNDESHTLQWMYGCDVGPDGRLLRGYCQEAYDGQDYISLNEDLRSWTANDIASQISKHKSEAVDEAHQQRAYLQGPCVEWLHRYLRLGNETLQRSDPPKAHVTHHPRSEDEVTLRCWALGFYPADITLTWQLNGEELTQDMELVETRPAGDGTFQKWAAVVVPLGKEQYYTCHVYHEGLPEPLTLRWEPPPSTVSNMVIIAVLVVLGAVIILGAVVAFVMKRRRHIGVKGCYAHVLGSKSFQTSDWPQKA
Sequence of UniProt P06339 (P01887 21-119, chain 2 of 2, further chain): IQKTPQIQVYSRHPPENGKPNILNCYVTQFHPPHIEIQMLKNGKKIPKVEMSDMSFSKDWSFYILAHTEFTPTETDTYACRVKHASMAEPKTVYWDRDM

Which results are given for “10-mer: Qdm extended by adding a leucine at position 10 (AMAPRTLLLL)”?
Binding at 200 nM (in words) (Qa-1^b [1]; Fig. 1 D, 0.5 μM sQa-1^b, competitor 200 nM): almost no binding; Binding relative to the Qdm nonamer at 20 and 2 μM (in words) (Qa-1^b [1]; Fig. 1 D, 0.5 μM sQa-1^b, competitor 20 and 2 μM): decreased binding relative to the nonamer

For AMAPCTLLL [QdmC5], which “Binding of soluble protein to immobilized peptide (in words)” value (sM3) is on record?
The value was “failed to bind”.

And the “Binding of soluble protein to immobilized peptide (in words)” value (sCD1)?
Its value is “failed to bind”.

For AMAPRTLLL [Qdm, reference compound], which “Blocking of Qa-1^b binding / binding ability over the titration (in words)” value (Qa-1^b [1]; Fig. 1 D, 0.5 μM sQa-1^b, competitor 200 nM to 20 μM, 1 μl/min for 20 min) is on record?
Its value is “completely blocked binding”.

What about the “Binding to Qa-1^b in 2% DMSO (in words)” value (Qa-1^b [1]; Fig. 3 B, running buffer 2% DMSO in HBS) of the same molecule?
The value was “bind Qa-1^b”.

What about the “Affinity of binding to Qa-1^b (in words)” value (Qa-1^b [2]) of the same molecule?
The value was “very high affinity”.

For GMGGGGGLL, which “Binding of poly-Gly peptides to Qa-1^b (in words)” value (Qa-1^b [1]) is on record?
Its value is “very little binding”.

For GMGGGGLGL, which “Binding of poly-Gly peptides to Qa-1^b (in words)” value (Qa-1^b [1]) is on record?
Its value is “very little binding”.

With GMGGGGLLL as the molecule, how does the “Blocked binding of sQa-1^b to immobilized QdmC5 peptide” value (Qa-1^b [1]; highest concentration tested (20 μM)) read?
Its value is > 50%.

What about the “Blocking activity at 200 nM (in words)” value (Qa-1^b [1]; titration, 200 nM) of the same molecule?
The value was “none”.

And the “Blocking activity at 2 μM (in words)” value (Qa-1^b [1]; titration, 2 μM)?
The value was “relatively little blocking activity”.

Which “Blocking of / binding to Qa-1^b at 20 μM (in words)” value (Qa-1^b [1]; Fig. 1 D, 0.5 μM sQa-1^b) does the source give for MAPRTLLLL here?
Its value is “failed to bind”.

Which “Blocking of / binding to Qa-1^b at 20 μM (in words)” value (Qa-1^b [1]; Fig. 1 D, 0.5 μM sQa-1^b) does the source give for MGAMAPRTL here?
The value was “failed to bind”.

With VMSPTVLLL as the molecule, how does the “Solubility in 2% DMSO in HBS” value ([3]; 2% DMSO in HBS (SPR running buffer)) read?
The value was “remained soluble”.

What about the “Solubility in aqueous solvents” value ([3]; aqueous solvents) of the same molecule?
Its value is “not soluble in aqueous solvents”.

With “soluble Qa-1^b/β2-microglobulin dimer (from UniProt P06339 21-357; P01887 21-119) (complex)” as the molecule, how does the RU, binding in the absence of peptide [4] read?
Its RU, binding in the absence of peptide is 230 RU.

What about the RU, binding in the absence of peptide [5] of the same molecule?
The RU, binding in the absence of peptide was 276 RU.

And the RU, binding in the absence of peptide [6]?
Its RU, binding in the absence of peptide is 263 RU.

And the RU, binding in the absence of peptide [7]?
The RU, binding in the absence of peptide was 345 RU.

For AMAPRTLLL [Qdm peptide (…)], which RU of sQa-1^b left on immobilised QdmC5 with 20 μM Qdm [8] is on record?
Its RU of sQa-1^b left on immobilised QdmC5 with 20 μM Qdm is 25 RU.

From publication PMC2213384 (The Journal of Experimental Medicine, 1998)
